In the library only some 1.6% were active in any assay of this set; here they are far more common.
Platelet DG rel = inhibitors of platelet dense granule secretion, primary screen, cell-based, MLPCN, human platelets; human platelet-rich plasma, SFLLRN dense granule ATP release, luminescence; inhibition, %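 (compounds screened at 7.5 µM in platelet-rich plasma)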; 300,000 tested, 0.22% active;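 active means mean replicate score, as percent of positive control, at or above 50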
FLuc stim CS = FLuc activators, initial screening, artefact control for FLuc-dependent activation tests, biochemical, ATPlite luminescence; Luciferin 4-monooxygenase (Photinus pyralis), P08659; ATPlite luciferase biochemical, 10 min; 0 = ATP-free wells, 1 = DMSO control; activation factor at 10 µM; 200,000 tested, under 10 active;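 active means luciferase activation factor, scaled between plate controls, of at least 2 with compound at 10 µM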
Target sequence (P08659 whole entry, looked up): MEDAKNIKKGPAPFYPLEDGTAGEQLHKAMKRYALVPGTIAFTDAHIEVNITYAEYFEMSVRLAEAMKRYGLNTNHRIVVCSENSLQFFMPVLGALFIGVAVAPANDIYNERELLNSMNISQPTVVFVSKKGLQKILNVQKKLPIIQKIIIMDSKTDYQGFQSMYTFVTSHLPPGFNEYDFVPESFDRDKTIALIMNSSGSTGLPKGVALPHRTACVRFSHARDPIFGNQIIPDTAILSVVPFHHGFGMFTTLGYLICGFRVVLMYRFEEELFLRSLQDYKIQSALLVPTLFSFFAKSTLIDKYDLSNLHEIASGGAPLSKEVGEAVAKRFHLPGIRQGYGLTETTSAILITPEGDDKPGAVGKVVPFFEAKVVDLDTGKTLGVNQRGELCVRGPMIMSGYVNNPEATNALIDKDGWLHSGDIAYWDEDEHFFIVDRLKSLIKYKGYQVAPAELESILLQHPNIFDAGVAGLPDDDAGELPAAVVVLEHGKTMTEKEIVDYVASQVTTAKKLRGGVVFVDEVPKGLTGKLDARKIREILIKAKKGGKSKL
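Material: Luciferase/luciferin reagent mix; Doses: test compounds dosed from 2 mM stocks in 100% DMSO; Schedule: 10 min incubation after luciferase reagent addition, room temperature; Measured by: luminescence from luciferase reaction; Read-out: luminescence gain marking luciferase activators.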
PPC-1+TRAIL kill = compounds killing PPC-1 cancer cells with TRAIL present, primary screen, TRAIL potentiator project, ATPLite luminescence, uHTS. PPC-1 cells + TRAIL, ATPLite viability luminescence. cell killing (% activity), % at 4 µM or 5 µM. 220,000 tested, 0.41% active. AID 1443, 2008;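 active means cell killing above 50% in the first pass at 4 µM, then a duplicate retest at 5 µM averaging 50% or more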
FLuc inhib CS = firefly luciferase enzyme inhibitors, primary screen, artefact control for luciferase-based inhibitor screens, biochemical, luminescence, ATPLite; Luciferin 4-monooxygenase (Photinus pyralis), P08659; 10 min; inhibition, % at 10 µM; 200,000 tested, 1.5% active;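 active means inhibition above about 50% when tested at 10 µM, limit read from the data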
TRAIL sens C8 = viability loss with TRAIL in NB7+C8 cells, primary screen, TRAIL sensitizer project, cell-based, ATPlite luminescence; inhibition (viability loss, TRAIL sensitization), % at 10 µM; 360,000 tested, 1% active;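 active means compounds causing at least 50% loss of cell viability in the single-dose screen, relative to plate controls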
Hits are given with their value; - = inactive; . = not tested or not shown.

SMILES | Platelet DG rel | FLuc stim CS | PPC-1+TRAIL kill | FLuc inhib CS | TRAIL sens C8
CCc1nc2ccc(C(=O)N(C)Cc3ccccc3)cn2c1N(C)Cc1ccc(OC)cc1 | . | . | . | . | -
O=C(/C=C/c1cccs1)Nc1scc(-c2ccccc2)c1C(=O)O | - | - | - | 80.7 | -
Cc1ccc(S(=O)(=O)NCc2ccccc2NS(=O)(=O)c2ccc(C)cc2)cc1 | . | . | . | . | -
CC(C)(C)c1ccc(-c2noc(CCC(=O)NCC3CCCO3)n2)cc1 (stereo not drawn) | - | - | - | 64.2 | -
O=C(OCc1cc(=O)oc2cc(O)ccc12)c1cc(S(=O)(=O)N2CCOCC2)ccc1F | - | . | . | . | 68
O=c1c2c(nc3cc(-c4ccccc4)[nH]n13)CCS2 | - | - | - | 60 | -
Nc1ncnc(N)c1N=Nc1ccccc1 | - | . | . | . | 65.9
CN(C)CCCN(C(=O)c1ccc(S(=O)(=O)N2CCc3ccccc3C2)cc1)c1nc2c(F)cc(F)cc2s1 | . | . | . | . | -
Cn1ccc2c(-c3ccc4c(c3)OCCO4)cc3c(c21)C1CCC3C1 (stereo not drawn) | . | . | . | . | -
CCOC(=O)c1cn2nc(N3CCCCC3)ccc2n1 | - | . | - | . | 53
O=C(NC1CCCC1)C(c1ccccc1)n1c(-c2cccc3ccccc23)nc2ccccc21 (stereo not drawn) | . | . | . | . | -
NC(c1csc(Nc2ccc(C(=O)NCCCO)cn2)n1)c1ccccc1Cl (stereo not drawn) | . | . | . | . | -
CCCNC(=O)C1(C)CCCN(Cc2ccc(-c3ccccn3)cc2)C1 (stereo not drawn) | . | . | . | . | -
CCCC(=O)N1CCN(c2ccc(NC(=O)c3ccc([N+](=O)[O-])o3)cc2Cl)CC1 | - | - | - | - | 59.3
Cc1ccc(S/C=C\C(=O)c2ccccc2)cc1 | - | - | - | 91 | 55
CCOC(=O)[C@]12CCC=C1N(Cc1ccco1)C(=O)[C@H](CC(=O)NCc1cccc3ccccc13)C2 | . | . | . | . | -
CC1(C)Cc2c(c(-c3ccco3)nc3sc4c(NCCN5CCOCC5)ncnc4c23)CO1 | - | - | - | - | -
Cc1nc(-c2cccc(NC(=O)c3ccc(-n4nccc4C)cc3)c2)cs1 | . | . | . | . | 60
CCOC(=O)N1CCC(Nc2c(OCC)c(=O)c2=O)CC1 | - | - | 52 | - | -
COc1ccc(Cn2cc(CN3CC(N4CCN(CCN(C)C)CC4)CS3(=O)=O)nn2)cc1 (stereo not drawn) | . | . | . | . | -
Cc1cc(=O)n2nc(N3CCCC(C(=O)NCc4ccccc4)C3)sc2n1 (stereo not drawn) | 69 | . | . | . | -
COc1cc(/C=N/NC(N)=S)ccc1OCC(=O)Nc1ccc(C)c(C)c1 | - | - | - | - | -
COc1cc2c(cc1OC)C(c1ccccc1)N(C(=O)CCl)CC2 (stereo not drawn) | - | - | - | - | 86
CCOc1ccc(NC(=O)c2cccnc2C(=O)O)cc1 | - | - | - | - | -
CCOC(=O)N1CCC(Nc2c(NCCCOC)c(=O)c2=O)CC1 | - | - | - | - | -
SMILES | Platelet DG rel | FLuc stim CS | PPC-1+TRAIL kill | FLuc inhib CS | TRAIL sens C8
Cc1ccc(Cl)cc1N1CCN(C(=O)c2cc3c(=O)[nH]c4ccccc4c3n2C)CC1 | - | - | 50.5 | - | -
CSc1ccc(Cn2c(C)c(C(=O)NCc3ccco3)sc2=O)cc1 | . | . | . | . | -
O=C(CSc1nnc(NC(=O)c2ccc(F)cc2)s1)NC1CCCC1 | - | . | . | . | 63
CCOc1ccc(OCc2cccc(C(=O)N3CCCCCC3)c2)cc1 | - | - | - | 66.6 | -
Brc1ccc(-c2nnc(-c3ccc4c(c3)OCO4)o2)o1 | - | - | - | 60.4 | -
COc1c(C)cc(C(O)c2ncc(-c3ccccc3)[nH]2)cc1C (stereo not drawn) | . | . | . | . | -
COC1=CC(=O)OC(c2cccc(Cl)c2)C1 (stereo not drawn) | . | . | . | . | -
C(#Cc1ccccc1)C[N+]1(CC#Cc2ccccc2)CCCCC1 | - | - | - | - | -
COCCNC(=S)N/N=C/c1ccc2c(c1)OCCO2 | - | - | - | 58.8 | -
CN(C)c1ccc(C(=O)Nc2nc3c(s2)CCCC3)cc1 | - | - | - | 57.5 | 54.5
CCOC(=O)[C@]12CCCC=C1N(Cc1ccco1)C(=O)[C@H](CC(=O)NCC1CCCCC1)C2 | . | . | . | . | -
Nc1nn(-c2ccccc2)c(N)c1N=Nc1ccccc1 | - | - | - | 51.0 | -
CC(=NNc1ccc2ccccc2n1)c1ccccc1O | . | . | . | . | 76.9
CN(C)c1ccc(N=Nc2ccccc2Br)cc1 | - | . | . | . | 55
Cc1ccc(NC(=O)c2ccc(OCC3CCCO3)cc2)nc1 (stereo not drawn) | - | . | . | . | -
O=[N+]([O-])c1ccc(S(=O)(=O)Nc2cccc(-c3ccc(N4CCOCC4)nn3)c2)cc1 | - | . | . | . | 51
Cc1cc(NC(=O)c2cccc(Oc3ccccc3)c2)n[nH]1 | - | - | - | 70.6 | -
COc1cccc(-c2cnc(C(O)c3ccc(C)c(F)c3)[nH]2)c1 (stereo not drawn) | . | . | . | . | -
O=C(N/N=C/c1cccc(OC2CSC2)c1)c1ccccc1O | - | - | - | - | -
CC(C)(C)c1ccc(O)c(O)c1 | . | . | . | . | -
Cc1ccccc1S(=O)(=O)N1C(c2ccc(Cl)c(Cl)c2)CC=C(C(=O)O)C1c1cccc(Br)c1 (stereo not drawn) | . | . | . | . | -
COc1ccc(-c2cc3nc4c(c(=O)n3[nH]2)CCC4)cc1 | - | - | - | 51.5 | -
COc1ccc(C(C)(NC(C)=O)c2nc(-c3cnc4ccccc4c3)cs2)cc1 (stereo not drawn) | . | . | . | . | -
CCn1cc(/C=C/C(=O)c2ccc(O)cc2)c(C)n1 | - | - | - | 90 | 64
O=C(Nc1cccc(NC(=O)c2ccccc2Cl)c1)c1ccco1 | 59 | . | . | . | -
SMILES | Platelet DG rel | FLuc stim CS | PPC-1+TRAIL kill | FLuc inhib CS | TRAIL sens C8
C#CCN(CC(=O)OCC)S(=O)(=O)CCNC1CC1 | . | . | . | . | -
O=C(N/N=C/c1cc2c(cc1Cl)OCO2)c1ccc2c(c1)OCCO2 | - | . | - | . | -
Cc1cc(NC(=O)c2ccc(Cl)cc2)c(C)cc1O | - | - | - | 53 | -
Nc1nc(CCl)nc(Nc2cccc3ccccc23)n1 | - | . | - | . | 95
COC(=O)[C@]12CCCCC=C1N(Cc1ccco1)C(=O)[C@H](CC(=O)N1CCOCC1)C2 | . | . | . | . | -
CCCC(=O)N1CCOCC1c1cc(C(=O)NCc2ccccc2)no1 (stereo not drawn) | . | . | . | . | -
Cc1cc(C(=O)Cn2nc(C(=O)O)c3ccccc3c2=O)c(C)n1-c1ccccc1 | - | - | - | 92 | 76
O=C(C(=O)N1CCC(Cc2ccccc2)CC1)c1ccccc1 | . | . | . | . | -
O=[N+]([O-])c1ccc(N=Nc2ccc(O)c3ccccc23)cc1 | . | . | . | . | 62.6
CS(=O)(=O)Nc1cccc(NC(=O)C2Cc3c(-c4ccccc4)ccnc3O2)c1 (stereo not drawn) | . | . | . | . | 57

Bioassay records as filed in PubChem.
